This is an account of results in ChEMBL document CHEMBL4346670, “Discovery of Novel Janus Kinase (JAK) and Histone Deacetylase (HDAC) Dual Inhibitors for the Treatment of Hematological Malignancies” (J Med Chem, 2019).

The test system of assay [1] is K562. As to the kind of experiment: Antiproliferative activity against human K562 cells assessed as reduction in cell viability after 48 hrs by MTT assay. The format is functional, cell-based. The conditions noted are these: K562, 48 h.
Assay [2] has as its system HEL. Description: Antiproliferative activity against HEL cells harboring JAK2 V617F mutant assessed as reduction in cell viability after 48 hrs by MTT assay. The format is functional, cell-based. The conditions noted are these: Homo sapiens. For orientation: Tetrazolium dyes change colour on reduction, which living cells bring about.
Assay [3] has as its target Tyrosine-protein kinase JAK2 (Homo sapiens, UniProt O60674). As to the kind of experiment: Inhibition of recombinant human JAK2 using Ulight-CAGAGAIETDKEYYTVKD as substrate measured after 60 mins by LANCE assay.
The target in assay [4] is Histone deacetylase. As to the kind of experiment: Inhibition of HDAC in human HeLa nuclear extract using Boc-Lys(acetyl)-AMC as substrate preincubated for 5 mins followed by substrate addition and measured after 30 mins by fluorescence assay. The format is cell-based.
The target in assay [5] is Histone deacetylase (Homo sapiens) (UniProt Q13547+O15379+Q9UBN7+Q92769+Q9UQL6+Q8WUI4+Q9BY41+Q96DB2+P56524+Q9UKV0+Q969S8). As to the kind of experiment: Potency index, ratio of SAHA IC50 to test compound IC50 for inhibition of HDAC in human HeLa cell nuclear extract. The format is cell-based. The procedure, abridged:
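HeLa cell nuclear extract was incubated with serial concentrations of compound for 5 min at 37 °C. Boc-Lys(acetyl)-AMC substrate was added for 30 min at 37 °C, then developer containing trypsin and TSA for 20 min. Fluorescence was read at ex 390/em 460 nm against control wells.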

In assay [6] the test system is MOLT-4. As to the kind of experiment: Antiproliferative activity against human MOLT4 cells assessed as reduction in cell viability after 48 hrs by MTT assay. The format is functional, cell-based. To be noted: MOLT-4, 48 h. The procedure, abridged:
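Cells kept in RPMI1640 with 10% FBS at 37 °C, 5% CO2. Seeded and grown for 12 h, then exposed to a range of compound concentrations for 48 h. 0.5% MTT added for 4 h, formazan dissolved in DMSO, absorbance read at 570 nm.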

Assay [7] deals with Jurkat. As to the kind of experiment: Antiproliferative activity against human Jurkat cells assessed as reduction in cell viability after 48 hrs by MTT assay. The class given is functional, cell-based.
The target in assay [8] is Tyrosine-protein kinase JAK1 (Homo sapiens, UniProt P23458). Description: Inhibition of recombinant human JAK1 using Ulight-CAGAGAIETDKEYYTVKD as substrate measured after 60 mins by LANCE assay. In short, it runs like this: (§1)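 Human recombinant JAK enzyme assays run by a contract lab. IC50 was taken from a non-linear curve fit, with all parameters allowed to float. Assays were run in replicate (n>2) and reported as mean ± SD.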
Sequence of Tyrosine-protein kinase JAK1 (P23458 whole entry): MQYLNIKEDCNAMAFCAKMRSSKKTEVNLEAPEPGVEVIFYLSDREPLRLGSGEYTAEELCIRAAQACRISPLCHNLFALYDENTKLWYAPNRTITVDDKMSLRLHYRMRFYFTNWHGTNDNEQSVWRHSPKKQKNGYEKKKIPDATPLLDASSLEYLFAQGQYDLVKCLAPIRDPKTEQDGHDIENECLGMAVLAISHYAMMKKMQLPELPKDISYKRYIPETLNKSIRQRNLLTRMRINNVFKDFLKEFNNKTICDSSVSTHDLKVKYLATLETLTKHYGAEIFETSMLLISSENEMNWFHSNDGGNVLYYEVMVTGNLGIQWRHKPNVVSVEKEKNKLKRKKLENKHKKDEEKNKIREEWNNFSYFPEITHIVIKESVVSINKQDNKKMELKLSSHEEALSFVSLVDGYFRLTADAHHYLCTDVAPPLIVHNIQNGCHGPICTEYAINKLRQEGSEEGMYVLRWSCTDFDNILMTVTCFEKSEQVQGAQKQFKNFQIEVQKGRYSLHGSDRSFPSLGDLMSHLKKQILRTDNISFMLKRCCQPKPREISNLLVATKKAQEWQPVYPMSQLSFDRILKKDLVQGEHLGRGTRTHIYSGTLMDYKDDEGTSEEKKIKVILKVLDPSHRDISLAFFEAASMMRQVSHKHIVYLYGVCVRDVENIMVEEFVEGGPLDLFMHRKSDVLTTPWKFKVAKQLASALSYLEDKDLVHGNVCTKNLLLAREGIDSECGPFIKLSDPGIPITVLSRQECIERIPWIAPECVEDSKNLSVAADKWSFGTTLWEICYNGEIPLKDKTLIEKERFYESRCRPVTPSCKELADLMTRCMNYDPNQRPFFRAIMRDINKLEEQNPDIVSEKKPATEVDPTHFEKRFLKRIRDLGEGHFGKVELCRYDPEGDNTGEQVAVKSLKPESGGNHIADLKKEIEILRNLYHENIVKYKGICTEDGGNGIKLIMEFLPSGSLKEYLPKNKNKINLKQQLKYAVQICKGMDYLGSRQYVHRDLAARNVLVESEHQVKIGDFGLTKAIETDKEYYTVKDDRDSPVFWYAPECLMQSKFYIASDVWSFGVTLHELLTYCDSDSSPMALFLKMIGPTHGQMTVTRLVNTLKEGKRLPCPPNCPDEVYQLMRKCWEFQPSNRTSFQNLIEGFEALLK
A general note: In TR-FRET formats the signal depends on donor and acceptor labels being close together.

The target of assay [9] is T1, Tyrosine-protein kinase JAK3 (Homo sapiens, UniProt P52333).
T1 sequence (P52333 whole entry): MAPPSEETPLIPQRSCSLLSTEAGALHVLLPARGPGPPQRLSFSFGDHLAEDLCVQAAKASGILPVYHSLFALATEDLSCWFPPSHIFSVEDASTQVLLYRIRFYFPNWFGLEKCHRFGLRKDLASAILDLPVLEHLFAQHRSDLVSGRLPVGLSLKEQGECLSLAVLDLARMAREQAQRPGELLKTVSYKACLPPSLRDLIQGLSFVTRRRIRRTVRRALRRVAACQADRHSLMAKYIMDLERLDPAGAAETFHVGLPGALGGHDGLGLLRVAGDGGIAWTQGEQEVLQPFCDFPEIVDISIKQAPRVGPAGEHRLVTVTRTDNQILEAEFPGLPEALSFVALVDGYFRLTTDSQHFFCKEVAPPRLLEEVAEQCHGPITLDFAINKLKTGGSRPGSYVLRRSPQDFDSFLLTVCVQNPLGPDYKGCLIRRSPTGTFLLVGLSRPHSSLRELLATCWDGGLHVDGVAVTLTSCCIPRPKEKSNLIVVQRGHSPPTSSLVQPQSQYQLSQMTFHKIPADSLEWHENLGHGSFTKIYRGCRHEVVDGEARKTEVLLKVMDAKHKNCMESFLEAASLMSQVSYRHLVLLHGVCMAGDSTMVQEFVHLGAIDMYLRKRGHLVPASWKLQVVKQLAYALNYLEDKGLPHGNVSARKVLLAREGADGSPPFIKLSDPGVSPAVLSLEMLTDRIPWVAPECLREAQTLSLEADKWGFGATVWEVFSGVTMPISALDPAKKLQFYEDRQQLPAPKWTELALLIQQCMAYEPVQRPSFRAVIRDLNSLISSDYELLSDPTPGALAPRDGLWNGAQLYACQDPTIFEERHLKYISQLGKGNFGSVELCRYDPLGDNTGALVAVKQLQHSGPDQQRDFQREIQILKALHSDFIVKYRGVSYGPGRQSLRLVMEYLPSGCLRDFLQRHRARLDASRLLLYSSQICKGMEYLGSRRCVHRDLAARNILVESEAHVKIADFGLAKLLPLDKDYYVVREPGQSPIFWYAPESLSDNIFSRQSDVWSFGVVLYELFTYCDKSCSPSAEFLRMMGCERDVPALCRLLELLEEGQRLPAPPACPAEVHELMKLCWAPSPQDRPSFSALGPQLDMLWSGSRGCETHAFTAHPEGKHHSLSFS
As to the kind of experiment: Inhibition of recombinant human JAK3 using Ulight-CAGAGAIETDKEYYTVKD as substrate measured after 60 mins by LANCE assay.

For assay [10], the target named is Non-receptor tyrosine-protein kinase TYK2 (Homo sapiens, UniProt P29597). As to the kind of experiment: Inhibition of recombinant human TYK2 using Ulight-CAGAGAIETDKEYYTVKD as substrate measured after 60 mins by LANCE assay. In short, it runs like this:
as §1

Bounds are passed on as bounds.

Sequence of Tyrosine-protein kinase JAK2 (O60674 whole entry): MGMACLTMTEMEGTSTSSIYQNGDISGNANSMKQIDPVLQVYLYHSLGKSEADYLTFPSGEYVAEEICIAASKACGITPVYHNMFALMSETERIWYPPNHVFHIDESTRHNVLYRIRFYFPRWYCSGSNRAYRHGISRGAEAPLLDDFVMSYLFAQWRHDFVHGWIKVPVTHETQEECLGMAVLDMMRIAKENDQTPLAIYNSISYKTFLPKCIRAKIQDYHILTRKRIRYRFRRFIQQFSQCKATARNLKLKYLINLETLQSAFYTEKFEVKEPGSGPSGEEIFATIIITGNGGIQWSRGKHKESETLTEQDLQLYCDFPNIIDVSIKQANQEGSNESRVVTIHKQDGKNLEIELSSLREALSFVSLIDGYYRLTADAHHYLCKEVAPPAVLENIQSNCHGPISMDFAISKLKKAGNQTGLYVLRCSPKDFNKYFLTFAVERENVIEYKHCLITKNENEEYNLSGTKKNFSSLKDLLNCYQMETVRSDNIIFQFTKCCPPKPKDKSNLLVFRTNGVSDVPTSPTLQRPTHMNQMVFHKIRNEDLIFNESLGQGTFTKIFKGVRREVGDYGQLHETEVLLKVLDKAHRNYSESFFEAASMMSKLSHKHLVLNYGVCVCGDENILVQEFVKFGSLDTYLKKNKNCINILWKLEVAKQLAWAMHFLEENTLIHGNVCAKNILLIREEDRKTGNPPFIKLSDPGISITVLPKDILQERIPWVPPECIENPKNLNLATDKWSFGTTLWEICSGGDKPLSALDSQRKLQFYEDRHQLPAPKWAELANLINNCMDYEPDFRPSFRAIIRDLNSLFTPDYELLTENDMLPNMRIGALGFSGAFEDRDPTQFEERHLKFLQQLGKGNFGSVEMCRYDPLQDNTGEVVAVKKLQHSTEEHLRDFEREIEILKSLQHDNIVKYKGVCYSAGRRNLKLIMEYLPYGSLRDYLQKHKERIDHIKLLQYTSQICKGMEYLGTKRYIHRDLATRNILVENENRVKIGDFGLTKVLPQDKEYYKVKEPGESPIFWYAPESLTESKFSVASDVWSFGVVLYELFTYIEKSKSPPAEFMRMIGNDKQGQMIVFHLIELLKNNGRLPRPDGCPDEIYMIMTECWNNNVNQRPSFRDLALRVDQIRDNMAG
Sequence of Non-receptor tyrosine-protein kinase TYK2 (P29597 whole entry): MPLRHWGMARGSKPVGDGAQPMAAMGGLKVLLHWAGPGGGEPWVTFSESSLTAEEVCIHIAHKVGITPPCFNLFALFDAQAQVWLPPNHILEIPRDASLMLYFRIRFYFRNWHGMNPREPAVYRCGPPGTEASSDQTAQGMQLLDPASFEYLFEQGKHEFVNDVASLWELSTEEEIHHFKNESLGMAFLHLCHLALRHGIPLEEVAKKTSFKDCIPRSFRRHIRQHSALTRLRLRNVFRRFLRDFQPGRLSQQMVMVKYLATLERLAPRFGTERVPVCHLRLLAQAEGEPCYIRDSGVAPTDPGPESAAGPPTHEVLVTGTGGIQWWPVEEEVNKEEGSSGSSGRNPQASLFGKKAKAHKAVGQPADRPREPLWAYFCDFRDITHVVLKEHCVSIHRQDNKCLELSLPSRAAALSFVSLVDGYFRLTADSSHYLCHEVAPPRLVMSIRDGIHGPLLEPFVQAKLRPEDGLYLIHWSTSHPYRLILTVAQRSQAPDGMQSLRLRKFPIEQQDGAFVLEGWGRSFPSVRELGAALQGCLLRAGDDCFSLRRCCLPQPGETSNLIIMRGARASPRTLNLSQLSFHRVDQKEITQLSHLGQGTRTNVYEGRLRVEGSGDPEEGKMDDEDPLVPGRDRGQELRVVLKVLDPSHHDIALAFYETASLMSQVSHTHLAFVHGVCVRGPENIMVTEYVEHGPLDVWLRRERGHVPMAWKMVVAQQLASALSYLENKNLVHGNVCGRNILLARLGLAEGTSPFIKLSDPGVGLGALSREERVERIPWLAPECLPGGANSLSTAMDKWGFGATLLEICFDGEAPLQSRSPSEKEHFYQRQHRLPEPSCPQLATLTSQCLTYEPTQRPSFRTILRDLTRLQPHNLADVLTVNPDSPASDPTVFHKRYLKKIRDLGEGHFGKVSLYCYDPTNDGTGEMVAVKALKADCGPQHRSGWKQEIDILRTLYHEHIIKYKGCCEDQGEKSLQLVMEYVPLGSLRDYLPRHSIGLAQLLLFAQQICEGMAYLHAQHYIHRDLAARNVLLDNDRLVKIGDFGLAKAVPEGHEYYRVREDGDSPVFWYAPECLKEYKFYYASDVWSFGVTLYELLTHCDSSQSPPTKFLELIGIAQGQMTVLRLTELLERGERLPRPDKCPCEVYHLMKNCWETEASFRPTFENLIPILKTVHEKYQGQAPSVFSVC

Turning to `O=C(CCCCCCn1cc(Nc2ncc(Cl)c(Nc3ccc(F)cc3)n2)cn1)NO`, the IC50 (in general, the midpoint of a concentration-inhibition curve) in [1] was 500 nM; in assay [2], 210 nM; in assay [3], 15 nM; in assay [4], 3 nM; in assay [6], 220 nM; in [7], 120 nM. Further, the Ratio IC50 in [5] was > 50.
`COc1ccc(Nc2nc(Nc3cnn(CCCCCCC(=O)NO)c3)ncc2Cl)cc1`: the IC50 in [1] came to 620 nM; in assay [2], 210 nM; in [3] it was 10 nM; in assay [4], 3 nM; in assay [6], 170 nM; in assay [7], 130 nM. Moreover, the Ratio IC50 in assay [5] was > 50.
In the case of `O=C(CCCCCCn1cc(Nc2ncc(F)c(Nc3ccc(F)cc3)n2)cn1)NO`, the IC50 is > 100 nM in assay [3] and 3 nM in assay [4]. The Ratio IC50 in [5] is > 50.
On to `O=C(CCCCCCn1cc(Nc2ncc(Cl)c(NC3CC3)n2)cn1)NO`, for which the IC50 was determined as 380 nM in assay [1]; 80 nM in assay [2]; 13 nM in assay [4]; 14 nM in [8]; 2 nM in [9]; 12 nM in [10]. The IC50 amounted to 150 nM in [6] and 50 nM in assay [7].
Take `O=C(CCCCCCn1cc(Nc2ncc(Cl)c(Nc3ccc(Cl)cc3)n2)cn1)NO`: the IC50 in assay [1] was determined as 320 nM; in [2], 120 nM; in [3] it was 14 nM; in [4] it was 2 nM; in assay [8] it was 10 nM; in [9], 7.6 nM. Also, the IC50 in assay [10] was determined as 94 nM; in assay [6] it was 120 nM; in assay [7], 100 nM. In [5], the Ratio IC50 is > 50.
